High-throughput results: PubChem BioAssay, several laboratories
Sampled rows, rich in hits. Any-hit rate of the full collection: about 3.7%.
AHR act: human AHR activation | P35869 | AHR-responsive luciferase reporter cells, luminescence | activation, % at 5 µM | hit rate 2.5% among 320,000; in the data active means activation above about 47%
SR-BI uptake up: enhances SR-BI lipid uptake from DiI-HDL; CHO ldlA[mSR-BI] cells, DiI-HDL uptake fluorescence, 3 h; 100 = double the neutral-control signal; activation, % at 12.5 µM; hit rate 0.096% among 320,000;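 active means mean replicate activation of at least 60% and every replicate at or above 60%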
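System: LDL receptor-deficient CHO ldlA cells overexpressing murine SR-BI | Timing: 3 h uptake period with compound, 37 °C | Medium: HEPES-buffered (25 mM, pH 7.4) F12 plus 0.5% BSA | Dosing: Single-point compound dose | Signal: Bottom-read fluorescence, 550/595 nm | Read-out: Retained DiI signal reflecting DiI-HDL uptake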
FXN GAA850 act: frataxin GAA850 promoter activation. hit rate 0.56% among 360,000. HEK293 lucGAA850 FXN promoter luciferase reporter, 24 h; percent of 10 µM SAHA response. activation, % at 6 µM;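 active means activation above the average of all compounds screened plus 3 SD, cutoff fixed separately per campaign, cut at about 7.5% in these data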
SR-BI DiI inh: blocks mouse SR-BI lipid uptake from DiI-HDL; ldlA[mSR-BI] CHO cells, DiI-HDL uptake fluorescence, 3 h; inhibition, % at 12.5 µM; Q61009; hit rate 0.96% among 320,000; AID 488896;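 active means mean replicate inhibition of at least 70% and a set share of replicates each scoring 70 or more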
Target sequence (Q61009 whole entry, looked up): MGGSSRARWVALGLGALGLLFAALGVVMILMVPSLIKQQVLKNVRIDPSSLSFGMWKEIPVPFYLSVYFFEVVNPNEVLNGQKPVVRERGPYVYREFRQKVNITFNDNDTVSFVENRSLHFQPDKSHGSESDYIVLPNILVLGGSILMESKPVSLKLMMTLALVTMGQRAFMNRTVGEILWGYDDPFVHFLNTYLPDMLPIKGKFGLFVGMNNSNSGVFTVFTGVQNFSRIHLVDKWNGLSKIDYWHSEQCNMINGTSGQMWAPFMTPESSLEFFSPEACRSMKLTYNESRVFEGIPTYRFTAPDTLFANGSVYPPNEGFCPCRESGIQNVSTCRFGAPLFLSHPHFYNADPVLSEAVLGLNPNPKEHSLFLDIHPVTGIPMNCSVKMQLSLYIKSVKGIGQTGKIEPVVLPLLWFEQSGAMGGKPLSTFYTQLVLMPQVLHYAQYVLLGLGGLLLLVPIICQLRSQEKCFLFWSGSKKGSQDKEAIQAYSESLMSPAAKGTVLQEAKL
JMJD2C inh: human JMJD2C demethylase inhibition; GST-JMJD2C(1-420) H3K9me3 demethylation, DELFIA europium; AID 2099; inhibition, % at 2.35 µM; hit rate 0.069% among 330,000;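 active means more than half of a compound's replicate wells show inhibition beyond 50%, single wells judged on their own value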;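 further: signal counts dimethyl H3K9 product captured on neutravidin plate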
Each line names hits and unclear results; the compound was inactive in the other large screens.

Cn1cccc1C1CCCN1CC(=O)Nc1ccc(C#N)c(Cl)c1 (stereo not given)	none
CC(=O)O[C@@H]1/C=C/[C@](C)(O)C[C@@H](C)C/C=C/[C@H]2[C@@H]3O[C@]3(C)[C@@H](C)[C@H]3[C@H](Cc4ccccc4)NC(=O)[C@@]312	FXN GAA850 act 18 (no result: SR-BI uptake up, SR-BI DiI inh)
CCOC(=O)C1=CC(=C2C(=O)N(CC)C(=S)N(CC)C2=O)c2ccccc2O1	JMJD2C inh 53 (no result: SR-BI uptake up, FXN GAA850 act, SR-BI DiI inh)
CC(=O)O[C@@H]1/C=C/[C@](C)(O)C[C@@H](C)C/C=C/[C@H]2[C@H](O)[C@@](C)(O)[C@@H](C)[C@H]3[C@H](Cc4ccccc4)NC(=O)[C@@]312	none (no result: SR-BI uptake up, SR-BI DiI inh)
O=c1c2ccccc2[nH]c(=S)n1-c1ccc(Br)cc1	none
Cn1ncnc2c(=O)n(C)c(=O)nc1-2	JMJD2C inh 81
CC(C)(O)[C@H]1O[C@H]2CC[C@@]3(C)[C@@](O)(CC[C@H]4Cc5c([nH]c6ccccc56)[C@@]43C)C2=CC1=O	none (no result: SR-BI uptake up, FXN GAA850 act, SR-BI DiI inh)
O=C(c1cc2cc(Br)ccc2[nH]1)N1CCC2(CC1)OCCO2	SR-BI uptake up 424
Cc1ccnc(-n2c(-c3ccco3)nc3ccccc3c2=O)c1	none
CCCCn1c(=O)c(C(=O)Nc2ccccc2N)c(O)c2ccccc21	AHR act 48
CN1C(=O)C(Cc2ccc(OCc3ccccc3)cc2)C(=O)N(C)C1=O	JMJD2C inh 50
Cc1c(C(=O)N2CCC3(CC2)OCCO3)sc2ncnc(N3CCc4ccccc4C3)c12	none
Cc1nc2ccccc2c(=O)n1/N=C/c1cc(Br)cc(Br)c1O	SR-BI DiI inh 85
CCN(CC)C(=O)c1ccc(NC(=O)c2ccc(-c3nn(C)c(=O)c4ccccc34)cc2)cc1	SR-BI DiI inh 81
CC(C)c1ccccc1NC1=NCCCS1	none (no result: SR-BI uptake up, SR-BI DiI inh)
O=c1[nH]c(=S)n(C2CC2)c(O)c1/C=N/Nc1ccccc1	none
O=c1c2cc(Br)ccc2[nH]c(=S)n1-c1ccccc1	AHR act 50
O=C1NC(=O)N(Cc2ccc(F)cc2)C(=O)/C1=C\C=C\c1ccco1	JMJD2C inh 69
Cc1cc(N(CCCl)CCCl)ccc1C=Cc1ccncn1	SR-BI DiI inh 76 (no result: AHR act, JMJD2C inh)
Cc1nc2cc(C(=O)N3CCC4(CC3)OCCO4)ccc2n1-c1ccc(Br)cc1	AHR act 56
NN=C(N)N	AHR act 53 (no result: JMJD2C inh)
Cn1cc(C=C2C(=O)NC(=O)NC2=O)c2ccccc21	none
O=S1(=O)N(CCN2CC=C(c3c[nH]c4cc(F)ccc34)CC2)c2cccc3c2N1CCC3	SR-BI DiI inh 79 (no result: JMJD2C inh)
CCN1C(=O)CC(=O)N(CC)C1=S	none (no result: AHR act, SR-BI uptake up, SR-BI DiI inh, JMJD2C inh)
O=C(N/N=C/c1c(O)n(Cc2ccco2)c(=O)[nH]c1=O)c1ccccc1O	SR-BI DiI inh 80
C=CCn1c(C)c(C=C2C(=O)NC(=O)NC2=O)c2ccccc21	JMJD2C inh 50
O=c1[nH]c(=S)n(C2CC2)c(O)c1/C=N/Nc1cccc2ccccc12	AHR act 76
COc1cc(C(=O)NN=Cc2ccc(N(CCCl)CCCl)cc2)cc(OC)c1OC	SR-BI DiI inh 76 (no result: AHR act, JMJD2C inh)
O=C(N/N=C/c1c(O)n(C2CCCCC2)c(=S)[nH]c1=O)c1ccccc1O	SR-BI DiI inh 130
COc1ccc(-n2c(O)c(C=Nc3c(C)n(C)n(-c4ccccc4)c3=O)c(=O)[nH]c2=O)cc1	none
CCCCCn1c(=O)c(C(=O)Nc2ccccc2N)c(O)c2ccccc21	none
Cc1cc(N(CCCl)CCCl)ccc1/C=N/N=C(\N)c1cnccn1	none
COc1cc(CC2C(=O)N(C)C(=O)N(C)C2=O)ccc1OCc1ccccc1	JMJD2C inh 52
CCOP(=O)(Cc1cc(C(C)=O)c(C)o1)OCC	none
O=c1[nH]c(O)c(C=Nc2ccc(F)c(Cl)c2)c(=O)[nH]1	none
CCN(CC)C(=O)c1ccc(NC(=O)Cn2nc(C)c3ccccc3c2=O)cc1	none
O=C(N/N=C/c1c(O)n(C2CCCCC2)c(=S)[nH]c1=O)c1ccccc1	none
CCCCC(=O)N/N=C/c1c(O)n(Cc2ccco2)c(=O)[nH]c1=O	none
CC(C)c1ccc(-n2c(O)c(/C=N/NC(=O)c3ccccc3O)c(=O)[nH]c2=S)cc1	SR-BI DiI inh 107
CC(=O)O[C@H]1CC[C@@]2(C)C(=CC(=O)C3C2CC[C@@]2(C)C3C[C@H](OC(C)=O)[C@@H]2OC(C)=O)C1 (stereo not given in full)	SR-BI uptake up 66
